The test system of data set [1] is CD1 mice. Briefly: Capsaicin-induced spontaneous pain. Conditions: capsaicin 1 μg; for Capsaicin-induced pain: 10 μg intraplantar; for Capsaicin-induced nocifensive behaviors: 10 ng intraplantar. The format is in vivo, mouse.
Data set [2] has as its system CD1 mice. Nature of the data set: AITC-induced spontaneous pain. The format is in vivo, mouse. To be noted: AITC 1 μg; for AITC-induced pain: 10 μg intraplantar; for AITC-induced nocifensive behaviors: 10 ng intraplantar.
In data set [3] the target is TRPA1 (Mus musculus, UniProt Q8BLA8). Nature of the data set: Whole-cell patch clamp of AITC-induced TRPA1 currents in dissociated DRG neurons. The format is cell-based. Conditions: for Effect on TRPA1 currents: AITC (300 μM)-induced current; for IC50: read-out: TRPA1 IC50, TRPA1 current induced by AITC (300 μM), DRG neurons. (Patch clamp records ionic current or voltage across a cell membrane.)
TRPA1 (Mus musculus, UniProt Q8BLA8), sequence (Q8BLA8 whole entry): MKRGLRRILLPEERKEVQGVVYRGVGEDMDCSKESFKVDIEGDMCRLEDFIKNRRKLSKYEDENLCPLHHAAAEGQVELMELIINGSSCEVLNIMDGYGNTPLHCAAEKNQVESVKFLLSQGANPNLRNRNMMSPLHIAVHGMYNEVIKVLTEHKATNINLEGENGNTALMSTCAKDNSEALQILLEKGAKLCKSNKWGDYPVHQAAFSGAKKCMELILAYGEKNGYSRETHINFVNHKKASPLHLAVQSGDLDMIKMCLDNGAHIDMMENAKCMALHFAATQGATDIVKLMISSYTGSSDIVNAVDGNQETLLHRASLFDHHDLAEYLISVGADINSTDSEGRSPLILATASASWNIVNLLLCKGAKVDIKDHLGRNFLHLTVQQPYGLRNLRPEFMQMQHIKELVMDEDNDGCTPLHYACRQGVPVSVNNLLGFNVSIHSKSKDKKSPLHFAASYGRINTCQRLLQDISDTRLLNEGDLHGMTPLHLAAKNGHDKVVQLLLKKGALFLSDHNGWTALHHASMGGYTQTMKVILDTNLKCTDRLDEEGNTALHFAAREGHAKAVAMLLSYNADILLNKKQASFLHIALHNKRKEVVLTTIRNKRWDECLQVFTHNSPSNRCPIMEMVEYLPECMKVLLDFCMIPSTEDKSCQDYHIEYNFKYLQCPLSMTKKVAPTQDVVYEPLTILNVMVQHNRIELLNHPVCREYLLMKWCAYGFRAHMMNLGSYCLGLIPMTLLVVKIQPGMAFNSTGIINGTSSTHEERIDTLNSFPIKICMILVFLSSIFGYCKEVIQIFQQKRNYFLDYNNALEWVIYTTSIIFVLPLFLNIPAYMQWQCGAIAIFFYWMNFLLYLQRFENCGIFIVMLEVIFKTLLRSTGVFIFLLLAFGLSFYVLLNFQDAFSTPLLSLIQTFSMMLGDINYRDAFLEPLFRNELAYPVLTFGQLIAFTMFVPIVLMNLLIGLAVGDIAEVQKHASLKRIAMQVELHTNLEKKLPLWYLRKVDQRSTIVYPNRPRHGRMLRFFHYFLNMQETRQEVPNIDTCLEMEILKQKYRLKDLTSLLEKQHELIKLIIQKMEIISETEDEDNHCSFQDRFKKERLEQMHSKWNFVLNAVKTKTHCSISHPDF

In data set [4] the test system is TRPV1. The format is cell-based, mouse. Conditions: capsaicin 1 μM.
In data set [5] the target is TRPV1 (Mus musculus, UniProt Q704Y3). The format is cell-based. Conditions: for IC50: read-out: TRPV1 IC50.
TRPV1 (Mus musculus, UniProt Q704Y3), sequence (Q704Y3 whole entry): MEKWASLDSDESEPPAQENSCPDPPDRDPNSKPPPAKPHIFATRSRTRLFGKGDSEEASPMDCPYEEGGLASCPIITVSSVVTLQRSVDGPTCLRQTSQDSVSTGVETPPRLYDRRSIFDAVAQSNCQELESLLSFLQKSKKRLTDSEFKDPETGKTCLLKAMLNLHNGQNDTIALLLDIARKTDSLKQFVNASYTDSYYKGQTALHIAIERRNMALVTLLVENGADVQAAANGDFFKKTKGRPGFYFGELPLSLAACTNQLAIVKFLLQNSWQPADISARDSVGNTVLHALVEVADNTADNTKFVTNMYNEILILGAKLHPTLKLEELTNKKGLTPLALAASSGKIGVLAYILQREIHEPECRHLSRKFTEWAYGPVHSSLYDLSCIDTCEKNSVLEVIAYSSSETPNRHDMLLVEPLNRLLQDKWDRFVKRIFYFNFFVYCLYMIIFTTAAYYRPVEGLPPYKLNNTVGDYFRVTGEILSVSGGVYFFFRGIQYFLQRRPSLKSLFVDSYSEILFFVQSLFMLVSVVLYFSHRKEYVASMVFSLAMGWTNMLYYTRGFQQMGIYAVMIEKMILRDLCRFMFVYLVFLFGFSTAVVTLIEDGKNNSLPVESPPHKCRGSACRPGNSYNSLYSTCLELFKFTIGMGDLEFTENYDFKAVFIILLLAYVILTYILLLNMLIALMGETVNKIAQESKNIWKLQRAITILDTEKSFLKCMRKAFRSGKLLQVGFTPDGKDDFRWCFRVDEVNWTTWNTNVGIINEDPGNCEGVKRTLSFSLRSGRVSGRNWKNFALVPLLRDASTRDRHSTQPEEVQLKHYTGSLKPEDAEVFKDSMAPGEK
Data set [6] has as its system TRPA1. Briefly: AITC-induced sEPSC frequency increase in lamina II neurons of spinal cord slices. Conditions: AITC 300 μM. The format is cell-based, mouse. In a few lines:
(§1)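 Transverse L4–L5 spinal cord slices (400–600 μm) from CD1 mice aged 4–6 weeks, perfused with Krebs solution gassed with 95% O2/5% CO2 at 37°C. Whole-cell sEPSCs recorded from lamina IIo neurons held at −70 mV with K-gluconate internal solution at pH 7.4. Signals filtered at 2 kHz and digitized at 5 kHz. Frequency ratio taken against pretreatment baseline, with AITC at […]; n = 5–9 neurons.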

Data set [7] relates to CD1 mice. Nature of the data set: Formalin test. To be noted: 0.01 ng intrathecal. The format is in vivo, mouse.
In data set [8] the test system is CD1 mice. Briefly: Carrageenan-induced inflammatory pain. The format is in vivo, mouse. To be noted: 10 ng intraplantar.
Data set [9] concerns lamina II neurons of spinal cord slices. Nature of the data set: sEPSCs in spinal cord slices from CFA-inflamed mice. The format is cell-based, mouse. To be noted: 1 ng/ml; slices from CFA-inflamed mice (one day). The procedure, abridged:
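CD1 mice received CFA intraplantar (20 μl, 1 mg/ml) and were sliced 1 d later. Slices were compared with ones from noninflamed mice. L4–L5 transverse slices (400–600 μm) were perfused with Krebs solution at 37°C. Whole-cell recording from lamina IIo neurons held at −70 mV. sEPSC frequency and amplitude measured with test compound at 1 ng/ml; n = 5 neurons.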

For data set [10] the test system is unchanged. Briefly: Patch clamp of basal sEPSCs in lamina II neurons of spinal cord slices. The format is cell-based, mouse. To be noted: RvD2 alone, 1 ng/ml. In a few lines:
as §1

For data set [11], the system named is CD1 mice. Briefly: CFA-induced persistent inflammatory pain. The format is in vivo, mouse. To be noted: 10 ng intrathecal, 3 days after CFA.
Data set [12] relates to C-fiber-evoked field potentials in the dorsal horn. Nature of the data set: Spinal cord LTP of C-fiber-evoked field potentials in anesthetized mice. The format is in vivo, mouse. To be noted: 10 ng intrathecal, 2 h after LTP induction. In a few lines:
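Mice under urethane (1.5 g/kg i.p.), laminectomy at T13–L1. Bipolar sciatic nerve stimulation; C-fiber field potentials recorded in ipsilateral L4–L5 dorsal horn at 100–300 μm depth. Test pulses (2× threshold, 0.5 ms) every 5 min for >40 min, then tetanus (5× threshold, 100 Hz, 1 s, four trains, 10 s apart). Test compound 10 ng i.t. via PE5 catheter 2 h post-induction; n = 5; two-way ANOVA.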

Data set [13] has as its system CD1 mice. Nature of the data set: Rota-Rod test of motor function. The format is in vivo, mouse. Conditions: 10 ng i.t., naive animals.
The mark [14] stands for this setting: TRPV1 current induced by capsaicin (100 nM), DRG neurons.
Where [15] appears, read: GDPβS 2.5 mM, 8 min, RvD2 1 ng/ml.
The mark [16] stands for this setting: PTX 0.5 μg/ml, 18 h, RvD2 1 ng/ml.

Several values for one entry are separate records, joined by “and”; a condition that tells them apart may be missing. Equal entries are not always repeated.

Broadly, the IC50 is the concentration needed to halve the response being measured.

For `CC/C=C\C/C=C\C/C=C\C/C=C\C/C=C\C/C=C\CCC(=O)O` [DHA, docosahexaenoic acid, reference compound], the Capsaicin-induced pain result in data set [1] is “inhibited”. The AITC-induced pain entry in data set [2] was “but not AITC-induced pain”. Moreover, the “Effect on TRPA1 currents” value in data set [3] was “without affecting”.
Regarding `CC[C@@H](O)/C=C/C=C\C[C@@H](O)/C=C/C=C/C=C\[C@@H](O)CCCC(=O)O` [RvE1, Resolvin E1], in data set [1], the Capsaicin-induced nocifensive behaviors entry is reported as “selectively inhibited”. In addition, in data set [4] (1 ng/ml), the “Capsaicin-induced sEPSC frequency increase” value is given as “selectively inhibited”. Besides, the “Effect on TRPA1 currents” value in data set [3] is reported as “did not inhibit”.
Take `CC/C=C\C[C@H](O)/C=C/C=C\C=C\C=C\[C@@H](O)[C@@H](O)C/C=C\CCC(=O)O` [RvD1, Resolvin D1]: in [5] (even at high concentrations), the “Effect on TRPV1 currents” value is on record as “no effect”. For the same compound, the IC50 is above 26.6 nM in data set [5] (setting [14]); 9 nM and 8.5 nM in data set [3]. For the same compound, the “AITC-induced sEPSC frequency increase” value in data set [6] (10 ng/ml) was “selectively inhibited”. Besides, the AITC-induced nocifensive behaviors result in data set [2] was “selectively inhibited”.
With `CC/C=C\C/C=C\C/C=C\C/C=C\C/C=C\CCCC(=O)O` [EPA, eicosapentaenoic acid, reference compound], the Capsaicin-induced pain entry in data set [1] is recorded as “inhibited”. For the same compound, the AITC-induced pain result in data set [2] was “but not AITC-induced pain”. Also, in [3], the “Effect on TRPA1 currents” value is “without affecting”.
In the case of `CC/C=C\C[C@H](O)[C@H](O)/C=C/C=C/C=C\C=C\[C@@H](O)C/C=C\CCC(=O)O` [RvD2, Resolvin D2], in [7], the “Antinociceptive action in formalin test” value is on record as “significant antinociceptive action”. Besides, in [8], the CRG-induced heat hyperalgesia entry was “largely prevented” and the CRG-induced mechanical allodynia entry is “largely prevented”. Besides, the CRG-induced paw edema entry in data set [8] (data not shown) is reported as “reduced”. Further, in data set [9], the “CFA-induced increase in sEPSC amplitude” value is listed as “abolished” and the “CFA-induced increase in sEPSC frequency” value is “abolished”. The Capsaicin-induced nocifensive behaviors entry in data set [1] was “significantly reduced”. In addition, in data set [10], the “Basal sEPSC amplitude” value was “altered neither” and the “Basal sEPSC frequency” value is recorded as “altered neither”. In data set [11], the CFA-induced heat hyperalgesia result is “effectively reduced”; the “Duration of reduction of CFA-induced heat hyperalgesia and mechanical allodynia” value was above 3 h. Also, the CFA-induced mechanical allodynia result in data set [11] (data not shown) is on record as “effectively reduced”. For the same compound, in data set [12], the “LTP of C-fiber-evoked field potentials” value is reported as “completely reversed”. Besides, the “Inhibition of TRPV1 current under intracellular GDPβS” value in data set [5] (setting [15]) is “completely blocked”. Also, the “Effect on TRPV1 current after pertussis toxin pretreatment” value in data set [5] (setting [16]) is recorded as “could not alter”. Further, in [5] (setting [14]), the “TRPV1 IC50 expressed” value was found to be 0.04 ng/mL and the IC50 amounted to 0.1 ± 0.01 nM. Moreover, the “AITC-induced increase in sEPSC frequency” value in data set [6] (0.1 and 1 ng/ml) is on record as “does-dependently blocked”. In addition, in data set [2], the AITC-induced nocifensive behaviors entry is “significantly reduced”. In addition, in data set [4] (0.1 and 1 ng/ml), the “Capsaicin-induced increase in sEPSC frequency” value is reported as “does-dependently blocked”. For the same compound, the “Motor function in the Rota-rod test” value in data set [13] is on record as “Neither did this treatment affect”. Moreover, the “Inhibition of TRPA1 current under intracellular GDPβS” value in data set [3] (setting [15]) is recorded as “completely blocked”. Also, the “Effect on TRPA1 current after pertussis toxin pretreatment” value in [3] (setting [16]) is on record as “could not alter”. Also, the IC50 in data set [3] is 2 nM and 2.1 nM.
